# Experimental data as given in PMC5776435 (Iranian Journal of Basic Medical Sciences, 2018).
# Legend:
# HepG2 cells = test: MTT assay, cytotoxicity on HepG2 cells; format: cell-based, human
# Method in brief: (§1)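 Cells were grown in RPMI 1640 with 10% FBS and penicillin/streptomycin at 37 °C, 5% CO2, and seeded for 24 hr. They were exposed 6 hr to peptide (1.25–100 µg/ml for IC50; 10 µg/ml for viability). MTT (5 mg/ml stock in PBS) was then added for 4 hr at 37 °C, formazan dissolved in DMSO for 30 min, and A570 read. 5-Fluorouracil served as positive control and DMSO as blank. Triplicates were run; IC50 is the mean ± SD of three experiments.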
# HT-29 cells = test: MTT assay, cytotoxicity on HT-29 cells; format: cell-based, human
# Method in brief: as §1
# [1] = MTT assay, 10 µg/ml of each peptide, 6 hr, control = 100
smiles,measurement,setting,value
O=c1[nH]cc(F)c(=O)[nH]1 [5-Fluorouracil],IC50,"HepG2 cells; Homo sapiens, HepG2, 6 h, read-out: IC50 cell line HepG2",3.16 µg/mL
same,"Viability percentage (HepG2), MTT assay",HepG2 cells; [1],3.22%
same,IC50,"HT-29 cells; Homo sapiens, HT-29, 6 h, read-out: IC50 cell line HT-29",6.08 µg/mL
same,"Viability percentage (HT-29), MTT assay",HT-29 cells; [1],9.28%
